Assay outcomes from PubChem.
A selection: hits, their analogues and other compounds. The true share with any hit is near 2%.
Rpn11 block – inhibitors of human proteasome Rpn11 | AID 588493 | O00487 | inhibition, % at 20 µM | 360,000 compounds, 0.59% hits | human 26S proteasome, Ub4-pepOG fluorescence polarization; 20S core pre-blocked with epoxomicin;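 active means inhibition at 20 µM, scaled to each plate's controls, above about 33%, limit read from the data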
Target sequence (O00487 whole entry, looked up): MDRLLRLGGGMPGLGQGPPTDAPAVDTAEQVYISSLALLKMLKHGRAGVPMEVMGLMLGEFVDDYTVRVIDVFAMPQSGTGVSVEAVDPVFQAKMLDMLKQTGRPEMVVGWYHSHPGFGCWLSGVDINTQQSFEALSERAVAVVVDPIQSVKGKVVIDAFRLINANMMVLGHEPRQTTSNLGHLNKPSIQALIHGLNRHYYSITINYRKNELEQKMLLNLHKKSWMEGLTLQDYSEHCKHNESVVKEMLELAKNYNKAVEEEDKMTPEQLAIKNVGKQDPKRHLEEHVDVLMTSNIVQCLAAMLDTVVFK
Scp1 inh – blocks human Scp-1 phosphatase activity; Recombinant Scp1, phosphopeptide, malachite green phosphate absorbance; inhibition, % at 20 µM; 340,000 compounds, 0.88% hits; AID 493091;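 active means inhibition above about 50% at 20 µM, limit read from the data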
Target sequence (Q9GZU7 76-261 limits assumed): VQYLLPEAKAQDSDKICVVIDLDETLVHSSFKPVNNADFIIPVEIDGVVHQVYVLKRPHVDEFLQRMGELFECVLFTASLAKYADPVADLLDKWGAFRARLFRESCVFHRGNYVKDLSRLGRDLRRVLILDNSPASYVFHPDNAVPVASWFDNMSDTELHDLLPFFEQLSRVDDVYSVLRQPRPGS
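Assay system: SCP-1 catalytic fragment, aa 76-261 | Buffer or medium: Tris acetate buffer pH 5.5 with MgCl2 and Tween-20 | Compound: One concentration, 20 µM, with 1.0% DMSO | Also added: Phospho 17-mer peptide substrate | Signal: Absorbance at 630 nm | Incubation: 45 min enzyme reaction at room temperature | Measure: % inhibition of SCP-1 phosphate liberation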
DNMT1 inh – inhibitors of human DNMT1. P26358. DNMT1 molecular beacon, Hinp1I cleavage, fluorescence. inhibition (reported as % activation of signal), % at 10 µM. 360,000 compounds, 0.83% hits; in the data active means inhibition above about 50%
STEP inh – blocks human striatal-enriched tyrosine phosphatase | inhibition, % at 20 µM | 360,000 compounds, 0.25% hits | P54829 | recombinant STEP, OMFP fluorogenic substrate, fluorescence;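 active means inhibition at 20 µM, scaled per plate between control wells, above about 37%, limit read from the data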
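Measure: Control-normalized % inhibition with plate pattern correction | Test system: STEP phosphatase, cell-free reaction | Medium: pH 6.0 Bis-Tris with DTT and Tween 20 | Technique: Fluorescence, 480/540 nm | Times: Reaction 20 min, ambient temperature | Doses: Single compound dose of 20 µM, 1% DMSO final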
LMPTP inh – blocks human LMPTP phosphatase; recombinant LMPTP-A, OMFP fluorogenic substrate, fluorescence intensity; 360,000 compounds, 0.22% hits; P24666; inhibition, % at 20 µM;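 active means compounds that cut the enzyme signal by at least half of the control window in the single-dose screen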
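Test system: LMPTP-A phosphatase enzyme; input: 0.625 nM LMPTP-A final; reagent: OMFP substrate, 400 µM final; compound dosing: 20 µM single dose, 3% DMSO; incubation: 50 min dark incubation at room temperature; measured by: endpoint fluorescence intensity from OMFP dephosphorylation; measure: % inhibition relative to no-enzyme and uninhibited control wells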
DNMT1 inh conf – DNMT1 inhibition confirmation, single concentration. shares compounds with DNMT1 inh. DNMT1 molecular beacon HinP1I cleavage, fluorescence. inhibition, % at 10 µM. 2,300 compounds, 8% hits. AID 602385;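 active means average inhibition of at least 30% in the single-concentration confirmation test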
DNMT1 interf – beacon fluorescence artifact counter-screen; DNMT1 molecular beacon spectral interference counterscreen, fluorescence 485/520; shares compounds with DNMT1 inh; AID 602387; activation (fluorescence interference), % at 10 µM; 2,300 compounds, 1% hits;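 active means activation of at least 30% at 10 µM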;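 further: DNMT1 catalytic domain with a HinP1I cleavage step and a FAM/dabcyl DNA beacon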
A number is an active result; n = inactive; x = not tested or not shown.

SMILES	Rpn11 block	Scp1 inh	DNMT1 inh	STEP inh	LMPTP inh	DNMT1 inh conf	DNMT1 interf
CC1CCCN(CCCNC(=O)C2CCC(CNS(=O)(=O)c3cccc4nsnc34)CC2)C1 (stereo unspecified)	n	n	50.4	n	n	n	n
CCOc1ccc(NC(=S)NNc2ccnc3cc(Cl)ccc23)cc1	n	n	n	n	n	x	x
C=CCC[C@@H](Cc1ccc(F)cc1)C(=O)OC[C@@H](Cc1c[nH]c2ccccc12)NC(=O)[C@H](CC=C)CC(=O)N[C@H](CO)Cc1ccccc1	n	n	71	n	n	n	n
CC1CCCCC12NC(=O)N(CC(=O)N1CCN(S(=O)(=O)c3ccc(Cl)s3)CC1)C2=O (stereo unspecified)	n	x	n	n	n	x	x
CCCCNc1ccc(C(CC(N)=O)NC(=O)Cc2cccc3ccccc23)cc1[N+](=O)[O-] (stereo unspecified)	n	n	51.2	n	n	n	n
Nc1ncnc2c1ncn2C1CCCC(CO)O1 (stereo unspecified)	n	n	79.8	n	n	n	n
COc1cc(C)cc(C(=O)O)c1C1=C(O)c2cccc(O)c2C(=O)C1=O	n	n	66.4	n	n	n	n
COc1ccccc1NC(=O)c1cc(=O)[nH]c2ccccc12	n	n	n	n	n	x	x
O=c1c2c([N+](=O)[O-])cc([N+](=O)[O-])cc2sn1Cc1ccccc1	n	n	n	n	n	x	x
O=C1N/C(=N/S(=O)(=O)c2ccccc2)S/C1=C/c1cccnc1	n	n	n	n	n	x	x
Cc1ccc2cc(C#N)c(SCC(=O)NNC(=O)Cc3ccccc3)nc2c1	n	n	n	n	n	n	n
Cc1[nH]n(-c2ncc(-c3ccc(Cl)cc3)s2)c(=O)c1C(c1ccc(Cl)cc1)C(C#N)C#N (stereo unspecified)	n	n	82.8	n	n	n	n
CC(=O)NC1=NC(=O)/C(=C/c2cc(C)n(-c3ccc(NC(C)=O)cc3)c2C)S1	x	n	n	n	n	x	x
S=c1[nH]nc(-c2ccco2)n1/N=C/C=C/c1ccco1	n	n	83	n	n	n	n
Cn1c(=O)c2cc(NC(=O)NCCc3ccccc3)ccc2n1Cc1ccccc1	n	x	68.6	n	n	n	n
O=C1NC(=S)N/C1=C/c1ccc(Oc2ccc(C(F)(F)F)cc2[N+](=O)[O-])c(Cl)c1	n	n	51	n	n	n	n
CCOc1cc(C(=O)N(C)Cc2cc3cc(OC)ccc3[nH]c2=O)cc(OCC)c1OCC	n	n	n	n	n	x	x
COc1ccccc1NC(C)=O	n	n	n	n	n	x	x
O=C(O)c1ccc(N/N=C/C=C/c2ccc([N+](=O)[O-])o2)cc1	n	58	72	43	n	n	n
COc1cc2oc(=O)ccc2cc1-c1c(OC)ccc2ccc(=O)oc12	n	n	n	n	n	x	x
COC(=O)c1cc(C#N)c(=O)[nH]c1C	n	n	88.7	n	n	n	n
O=C(NCCO)c1ccc2nc(-c3ccco3)c(-c3ccco3)nc2c1	n	n	58.4	n	n	n	n
Cc1csc2ncc(C(=O)Nc3cccc(C(F)(F)F)c3)c(=O)n12	n	n	68	n	n	n	n
CCNC(=O)C1(C)CCN(C(=O)c2cccnc2SC)C1 (stereo unspecified)	n	x	n	n	n	x	x
Cc1cccc(NC2CCCCC2NS(=O)(=O)c2ccccc2)c1 (stereo unspecified)	n	n	n	n	n	x	x
COc1cc(/C=N/N=C(N)N)ccc1OCc1ccc(Cl)cc1	n	n	n	n	n	x	x
